# Test results taken from ChEMBL document CHEMBL1127521, “CCK-A-selective tetrapeptides containing lys(N epsilon)-amide residues: favorable in vivo and in vitro effects of N-methylation at the aspartyl residue” (J Med Chem, 1994).
# Square brackets hold non-standard residues; d marks the D form. Peptide text beside a SMILES is read from it. * marks the point of attachment. ξ: configuration not given here. Acryloyl(3-(3-pyridyl),E) = O=C(/C=C/c1cccnc1)*; NMeF = CN[C@@H](Cc1ccccc1)C(=O)O; ξW = NC(Cc1c[nH]c2ccccc12)C(=O)O; NMeD = CN[C@@H](CC(=O)O)C(=O)O; X1 = O=C(/C=C/c1ccc(O)cc1)*; X2 = O=C(/C=C/c1cccs1)*; Boc = CC(C)(C)OC(=O)*
# How the values were obtained:
# Rattus norvegicus = experiment: Compound was evaluated for Appetite suppression, based on intake of liquid diet by food-deprived rats for 1 h following intraperitoneal injection; format: functional; details: ip
# Method in brief: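 Rats are food-deprived, dosed intraperitoneally, and their liquid diet intake over the following 1 h is measured as the appetite suppression read-out.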
# [1] = target: Cholecystokinin B receptor (Cavia porcellus); experiment: In vitro binding for inhibition of [125I]- Bolton-Hunter-CCK-8 binding in guinea pig cortex
# [2] = target: Cholecystokinin A receptor (Cavia porcellus); experiment: In vitro inhibition of [125I]CCK-8 binding to guinea pig pancreas
# [3] = target: T1, Cholecystokinin receptor type A (Cavia porcellus) (UniProt Q63931); experiment: Percent maximal stimulation of phosphatidylinositol hydrolysis in guinea pig pancreatic acini (CCK-A receptors) relative to CCK-8; format: functional
# T1 sequence (whole entry): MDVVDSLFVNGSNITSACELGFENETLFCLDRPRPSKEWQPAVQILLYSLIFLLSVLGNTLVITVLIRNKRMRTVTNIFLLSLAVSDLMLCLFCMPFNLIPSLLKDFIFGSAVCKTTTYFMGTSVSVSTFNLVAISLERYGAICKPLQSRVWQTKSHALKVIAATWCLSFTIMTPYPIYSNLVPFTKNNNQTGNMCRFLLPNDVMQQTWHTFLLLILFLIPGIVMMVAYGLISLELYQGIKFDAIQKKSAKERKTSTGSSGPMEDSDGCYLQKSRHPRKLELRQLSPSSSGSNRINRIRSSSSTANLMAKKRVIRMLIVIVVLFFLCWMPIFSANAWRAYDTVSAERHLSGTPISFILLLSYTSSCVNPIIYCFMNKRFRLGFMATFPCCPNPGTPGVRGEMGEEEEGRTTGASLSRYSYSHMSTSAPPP
# Method in brief: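 Functional CCK-A assay in guinea pig pancreatic acini. Phosphatidylinositol hydrolysis is measured and expressed as percent of the maximal stimulation produced by CCK-8.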
Hydrolysis [3] [%],Structure (SMILES),ED50 (Rattus norvegicus) [µmol/kg],further results
–,CN(C(=O)[C@H](CCCCNC(=O)/C=C/c1cccs1)NC(=O)[C@H](Cc1c[nH]c2ccccc12)NC(=O)OC(C)(C)C)[C@@H](CC(=O)O)C(=O)N(C)[C@@H](Cc1ccccc1)C(N)=O (Boc-WK(X2)[NMeD][NMeF]-NH2) [listing 1 of 2 here],0.022,–
–,CN(C(=O)[C@H](CCCCNC(=O)/C=C/c1cccs1)NC(=O)[C@H](Cc1c[nH]c2ccccc12)NC(=O)OC(C)(C)C)[C@@H](CC(=O)O)C(=O)N(C)[C@@H](Cc1ccccc1)C(N)=O (Boc-WK(X2)[NMeD][NMeF]-NH2) [listing 2 of 2 here],–,IC50 [1]: 10.9 µM; IC50 [2]: 0.032 µM
–,CN(C(=O)[C@H](CCCCNC(=O)/C=C/c1ccc(O)cc1)NC(=O)[C@H](Cc1c[nH]c2ccccc12)NC(=O)OC(C)(C)C)[C@@H](CC(=O)O)C(=O)N(C)[C@@H](Cc1ccccc1)C(N)=O (Boc-WK(X1)[NMeD][NMeF]-NH2) [listing 1 of 2 here],0.062,–
–,CN(C(=O)[C@H](CCCCNC(=O)/C=C/c1ccc(O)cc1)NC(=O)[C@H](Cc1c[nH]c2ccccc12)NC(=O)OC(C)(C)C)[C@@H](CC(=O)O)C(=O)N[C@@H](Cc1ccccc1)C(N)=O (Boc-WK(X1)[NMeD]F-NH2) [listing 1 of 2 here],0.018,–
95,CN(C(=O)[C@H](CCCCNC(=O)/C=C/c1cccs1)NC(=O)C(Cc1c[nH]c2ccccc12)NC(=O)OC(C)(C)C)[C@@H](CC(=O)O)C(=O)N[C@@H](Cc1ccccc1)C(N)=O (some centres not stated) (Boc-[ξW]K(X2)[NMeD]F-NH2),–,–
–,CN(C(=O)[C@H](CCCCNC(=O)/C=C/c1cccs1)NC(=O)[C@H](Cc1c[nH]c2ccccc12)NC(=O)OC(C)(C)C)[C@@H](CC(=O)O)C(=O)N[C@@H](Cc1ccccc1)C(N)=O (Boc-WK(X2)[NMeD]F-NH2) [listing 1 of 2 here],0.012,–
–,CN(C(=O)[C@H](CC(=O)O)NC(=O)[C@H](CCCCNC(=O)/C=C/c1ccc(O)cc1)NC(=O)[C@H](Cc1c[nH]c2ccccc12)NC(=O)OC(C)(C)C)[C@@H](Cc1ccccc1)C(N)=O (Boc-WK(X1)D[NMeF]-NH2),0.413,–
94,"CN(C(=O)[C@H](CCCCNC(=O)/C=C/c1cccnc1)NC(=O)C(Cc1c[nH]c2ccccc12)NC(=O)OC(C)(C)C)[C@@H](CC(=O)O)C(=O)N(C)[C@@H](Cc1ccccc1)C(N)=O (some centres not stated) (Boc-[ξW]K(Acryloyl(3-(3-pyridyl),E))[NMeD][NMeF]-NH2)",–,–
84,CN(C(=O)[C@H](CC(=O)O)NC(=O)[C@H](CCCCNC(=O)/C=C/c1cccs1)NC(=O)C(Cc1c[nH]c2ccccc12)NC(=O)OC(C)(C)C)[C@@H](Cc1ccccc1)C(N)=O (some centres not stated) (Boc-[ξW]K(X2)D[NMeF]-NH2),–,–
–,CN(C(=O)[C@H](CC(=O)O)NC(=O)[C@H](CCCCNC(=O)/C=C/c1cccs1)NC(=O)[C@H](Cc1c[nH]c2ccccc12)NC(=O)OC(C)(C)C)[C@@H](Cc1ccccc1)C(N)=O (Boc-WK(X2)D[NMeF]-NH2) [listing 1 of 2 here],–,IC50 [1]: 0.731 µM; IC50 [2]: 0.018 µM
98,"CN(C(=O)[C@H](CCCCNC(=O)/C=C/c1cccnc1)NC(=O)C(Cc1c[nH]c2ccccc12)NC(=O)OC(C)(C)C)[C@@H](CC(=O)O)C(=O)N[C@@H](Cc1ccccc1)C(N)=O (some centres not stated) (Boc-[ξW]K(Acryloyl(3-(3-pyridyl),E))[NMeD]F-NH2)",–,–
–,"CN(C(=O)[C@H](CCCCNC(=O)/C=C/c1cccnc1)NC(=O)[C@H](Cc1c[nH]c2ccccc12)NC(=O)OC(C)(C)C)[C@@H](CC(=O)O)C(=O)N[C@@H](Cc1ccccc1)C(N)=O (Boc-WK(Acryloyl(3-(3-pyridyl),E))[NMeD]F-NH2) [listing 1 of 2 here]",–,IC50 [1]: 10.4 µM; IC50 [2]: 0.041 µM
–,"CN(C(=O)[C@H](CC(=O)O)NC(=O)[C@H](CCCCNC(=O)/C=C/c1cccnc1)NC(=O)[C@H](Cc1c[nH]c2ccccc12)NC(=O)OC(C)(C)C)[C@@H](Cc1ccccc1)C(N)=O (Boc-WK(Acryloyl(3-(3-pyridyl),E))D[NMeF]-NH2) [listing 1 of 2 here]",2.52,–
88,"CN(C(=O)[C@H](CC(=O)O)NC(=O)[C@H](CCCCNC(=O)/C=C/c1cccnc1)NC(=O)C(Cc1c[nH]c2ccccc12)NC(=O)OC(C)(C)C)[C@@H](Cc1ccccc1)C(N)=O (some centres not stated) (Boc-[ξW]K(Acryloyl(3-(3-pyridyl),E))D[NMeF]-NH2)",–,–
–,"CN(C(=O)[C@H](CC(=O)O)NC(=O)[C@H](CCCCNC(=O)/C=C/c1cccnc1)NC(=O)[C@H](Cc1c[nH]c2ccccc12)NC(=O)OC(C)(C)C)[C@@H](Cc1ccccc1)C(N)=O (Boc-WK(Acryloyl(3-(3-pyridyl),E))D[NMeF]-NH2) [listing 2 of 2 here]",–,IC50 [1]: 0.128 µM
–,CN(C(=O)[C@H](CC(=O)O)NC(=O)[C@H](CCCCNC(=O)/C=C/c1cccs1)NC(=O)[C@H](Cc1c[nH]c2ccccc12)NC(=O)OC(C)(C)C)[C@@H](Cc1ccccc1)C(N)=O (Boc-WK(X2)D[NMeF]-NH2) [listing 2 of 2 here],1.4,–
93,CN(C(=O)[C@H](CCCCNC(=O)/C=C/c1cccs1)NC(=O)C(Cc1c[nH]c2ccccc12)NC(=O)OC(C)(C)C)[C@@H](CC(=O)O)C(=O)N(C)[C@@H](Cc1ccccc1)C(N)=O (some centres not stated) (Boc-[ξW]K(X2)[NMeD][NMeF]-NH2),–,–
–,CN(C(=O)[C@H](CCCCNC(=O)/C=C/c1cccs1)NC(=O)[C@H](Cc1c[nH]c2ccccc12)NC(=O)OC(C)(C)C)[C@@H](CC(=O)O)C(=O)N[C@@H](Cc1ccccc1)C(N)=O (Boc-WK(X2)[NMeD]F-NH2) [listing 2 of 2 here],–,IC50 [1]: 4.577 µM; IC50 [2]: 0.035 µM
–,CN(C(=O)[C@H](CCCCNC(=O)/C=C/c1ccc(O)cc1)NC(=O)[C@H](Cc1c[nH]c2ccccc12)NC(=O)OC(C)(C)C)[C@@H](CC(=O)O)C(=O)N[C@@H](Cc1ccccc1)C(N)=O (Boc-WK(X1)[NMeD]F-NH2) [listing 2 of 2 here],–,IC50 [1]: 5.81 µM; IC50 [2]: 0.005 µM
–,"CN(C(=O)[C@H](CCCCNC(=O)/C=C/c1cccnc1)NC(=O)[C@H](Cc1c[nH]c2ccccc12)NC(=O)OC(C)(C)C)[C@@H](CC(=O)O)C(=O)N[C@@H](Cc1ccccc1)C(N)=O (Boc-WK(Acryloyl(3-(3-pyridyl),E))[NMeD]F-NH2) [listing 2 of 2 here]",0.036,–
91,CN(C(=O)[C@H](CCCCNC(=O)/C=C/c1ccc(O)cc1)NC(=O)C(Cc1c[nH]c2ccccc12)NC(=O)OC(C)(C)C)[C@@H](CC(=O)O)C(=O)N(C)[C@@H](Cc1ccccc1)C(N)=O (some centres not stated) (Boc-[ξW]K(X1)[NMeD][NMeF]-NH2),–,–
76,CN(C(=O)[C@H](CC(=O)O)NC(=O)[C@H](CCCCNC(=O)/C=C/c1ccc(O)cc1)NC(=O)C(Cc1c[nH]c2ccccc12)NC(=O)OC(C)(C)C)[C@@H](Cc1ccccc1)C(N)=O (some centres not stated) (Boc-[ξW]K(X1)D[NMeF]-NH2),–,–
–,CN(C(=O)[C@H](CCCCNC(=O)/C=C/c1ccc(O)cc1)NC(=O)[C@H](Cc1c[nH]c2ccccc12)NC(=O)OC(C)(C)C)[C@@H](CC(=O)O)C(=O)N(C)[C@@H](Cc1ccccc1)C(N)=O (Boc-WK(X1)[NMeD][NMeF]-NH2) [listing 2 of 2 here],–,IC50 [1]: 13.6 µM; IC50 [2]: 0.009 µM
–,"CN(C(=O)[C@H](CCCCNC(=O)/C=C/c1cccnc1)NC(=O)[C@H](Cc1c[nH]c2ccccc12)NC(=O)OC(C)(C)C)[C@@H](CC(=O)O)C(=O)N(C)[C@@H](Cc1ccccc1)C(N)=O (Boc-WK(Acryloyl(3-(3-pyridyl),E))[NMeD][NMeF]-NH2) [listing 1 of 2 here]",0.016,–
–,"CN(C(=O)[C@H](CCCCNC(=O)/C=C/c1cccnc1)NC(=O)[C@H](Cc1c[nH]c2ccccc12)NC(=O)OC(C)(C)C)[C@@H](CC(=O)O)C(=O)N(C)[C@@H](Cc1ccccc1)C(N)=O (Boc-WK(Acryloyl(3-(3-pyridyl),E))[NMeD][NMeF]-NH2) [listing 2 of 2 here]",–,IC50 [2]: 0.05 µM
101,CN(C(=O)[C@H](CCCCNC(=O)/C=C/c1ccc(O)cc1)NC(=O)C(Cc1c[nH]c2ccccc12)NC(=O)OC(C)(C)C)[C@@H](CC(=O)O)C(=O)N[C@@H](Cc1ccccc1)C(N)=O (some centres not stated) (Boc-[ξW]K(X1)[NMeD]F-NH2),–,–
